Measured values pooled from the literature.
Target: Serine/threonine-protein kinase Nek4 (NEK4, Homo sapiens, UniProt P51957)

Structure (SMILES)	assay	conditions	measurement	value
O=c1[nH]c2ccccc2n1C1CCN(Cc2ccc(-c3[nH]c4cc5ncnc5cc4nc3-c3ccccc3)cc2)CC1	cell-free assay	0.5 µM	remaining signal	106%
Nc1ncc(-c2nc(N3CCOCC3)nc(N3CCOCC3)n2)c(C(F)F)n1	binding, competition with immobilised ligand	10 µM	remaining binding	75%
CC(C)(C)c1cc(C=C(C#N)C#N)cc(Br)c1O	enzyme activity, inhibitor	0.5 µM	remaining activity	93.7%
Cn1cncc1[C@@](O)(COc1ccc(C#N)cc1-c1ccc(OC(F)(F)F)cc1)c1ccc(C#N)cc1	cell-free assay, competition with immobilised ligand	1 µM	remaining binding	90%
Cn1cc(-c2cccc(N3CCc4c(sc5c4CC(C)(C)C5)C3=O)c2CO)cc(Nc2ccncn2)c1=O	enzyme activity, inhibitor	1 µM	inhibition	2%
Cc1nn(C)cc1-c1nc2c(N3CCN(Cc4ccc(Cl)cc4)CC3)c(Cl)cnc2[nH]1	binding, competition with immobilised ligand	1 µM	remaining binding	82%
COc1ncccc1-c1cnn2ccc(N3CCN(C(=O)OC(C)C)CC3)nc12	binding, competition with immobilised ligand	1 µM	remaining binding	87%
COc1cc(Nc2ncc(F)c(Nc3ccc4c(n3)NC(=O)C(C)(C)O4)n2)cc(OC)c1OC	binding, competition with immobilised ligand	10 µM	inhibition	91%
N#CC1(c2ccccn2)CCN(Cc2cc(C(=O)O)c(=O)n3ccccc23)CC1	cell-free assay, competition with immobilised ligand	1 µM	remaining binding	100%
Cn1cc(-c2cc(F)cc(N3CCn4c(cc5c4CCCC5)C3=O)c2CO)cc(Nc2ccc(N3CCN(C4COC4)CC3)cn2)c1=O	enzyme activity, inhibitor	0.1 µM	inhibition	9%
